Measured values reported in ChEMBL document CHEMBL5236612, “Heterobivalent Inhibitors of Acetyl-CoA Carboxylase: Drug Target Residence Time and Time-Dependent Antibacterial Activity” (J Med Chem, 2022).
In brackets after ≈: the same amount, converted by molar mass. Activity calls are given as the source filed them. The calls are words filed in the database; no cut-off is given here.

Experiments:
[1] = system: Escherichia coli; test: Antibacterial activity against Escherichia coli K12 incubated for 24 hrs by microbroth dilution method; format: functional
[2] = system: Escherichia coli; test: Displacement of 11-(4-(22-(2,4-dibromo-3-(2,7-diaminopyrido[2,3-d]pyrimidin-6-yl)phenoxy)-5,8,11,14,17,20-hexaoxadocos-1-yl)-1H-1,2,3-triazol-1-yl)-N-((1S)-3-(((2S)-3-methyl-1-((3R,4S)-4-methyl-2,5-dioxopyrrolidin-3-yl)-1-oxobutan-2-yl)amino)-3-oxo-1-phenylpropyl)undecanamide from Escherichia coli ACC expressed in Escherichia coli BL21(DE3) pLysS at 50 uM preincubated for 1 hr in presence of Moiramide-B followed by compound addition by LC-MS/MS method
In short: (§1)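 Purified E. coli ACC (1 μM), in 100 mM HEPES pH 8.0 with 15 mM KHCO3 and 20 mM MgCl2, was held 1 h at 22 °C with equimolar heterobivalent inhibitor. Competitor was then added: 100 μM of one warhead alone, or 50 μM each of both warheads together. At timed points, aliquots were spun through G-25 gel filtration columns in 10 mM ammonium formate pH 8.0. Flow-through was denatured in 50% MeCN and bound inhibitor quantified by LC-MS/MS. Dissociation rate came from a single-exponential fit.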

[3] = system: Escherichia coli; test: Displacement of 11-(4-(22-(2,4-dibromo-3-(2,7-diaminopyrido[2,3-d]pyrimidin-6-yl)phenoxy)-5,8,11,14,17,20-hexaoxadocos-1-yl)-1H-1,2,3-triazol-1-yl)-N-((1S)-3-(((2S)-3-methyl-1-((3R,4S)-4-methyl-2,5-dioxopyrrolidin-3-yl)-1-oxobutan-2-yl)amino)-3-oxo-1-phenylpropyl)undecanamide from Escherichia coli ACC expressed in Escherichia coli BL21(DE3) pLysS at 50 uM preincubated for 1 hr in presence of 6-(2,6-dibromophenyl)pyrido[2,3-d]pyrimidine-2,7-diamine followed by compound addition by LC-MS/MS method; in short: as §1
[4] = system: Escherichia coli; test: Displacement of 11-(4-(22-(2,4-dibromo-3-(2,7-diaminopyrido[2,3-d]pyrimidin-6-yl)phenoxy)-5,8,11,14,17,20-hexaoxadocos-1-yl)-1H-1,2,3-triazol-1-yl)-N-((1S)-3-(((2S)-3-methyl-1-((3R,4S)-4-methyl-2,5-dioxopyrrolidin-3-yl)-1-oxobutan-2-yl)amino)-3-oxo-1-phenylpropyl)undecanamide from Escherichia coli ACC expressed in Escherichia coli BL21(DE3) pLysS at 100 uM preincubated for 1 hr followed by compound addition by LC-MS/MS method; in short: as §1
[5] = system: Escherichia coli; test: Antibacterial activity against acrAB knockout Escherichia coli MG1655 incubated for 24 hrs in presence of PMBN by microbroth dilution method; format: functional
[6] = system: Escherichia coli; test: Antibacterial activity against tolC knockout Escherichia coli incubated for 24 hrs in presence of PMBN by microbroth dilution method; format: functional
[7] = Inhibition of Escherichia coli ACC expressed in Escherichia coli BL21(DE3) pLysS incubated for 45 mins in presence of ATP and acetyl coA by fluorescence polarization assay
In short: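 E. coli BC (1 nM), biotinylated BCCP (2 nM) and CT (1 nM), His-tag purified then size-exclusion purified, preincubated with inhibitor in 100 mM HEPES pH 8.0, 15 mM KHCO3, 20 mM MgCl2. ADP detected by Transcreener fluorescence polarization; Morrison fit for Ki when tight binding; triplicate.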

[8] = system: Escherichia coli; test: Antibacterial activity against Escherichia coli harbouring TolC-deficient mutant assessed as post antibiotic effect by measuring time required for increase in 1 log10 CFU/ml of bacteria at 8 times MIC incubated for 1 hr followed by compound washout and measured for 16 hrs; format: functional
[9] = system: Escherichia coli; test: Antibacterial activity against Escherichia coli harbouring TolC-deficient mutant assessed as post antibiotic effect by measuring time required for increase in 1 log10 CFU/ml of bacteria at 16 times MIC incubated for 1 hr followed by compound washout and measured for 16 hrs; format: functional
[10] = system: Escherichia coli; test: Antibacterial activity against Escherichia coli harbouring TolC-deficient mutant assessed as post antibiotic effect by measuring time required for increase in 1 log10 CFU/ml of bacteria at 32 times MIC incubated for 1 hr followed by compound washout and measured for 16 hrs; format: functional
[11] = system: Escherichia coli; test: Antibacterial activity against Escherichia coli incubated for 24 hrs in presence of PMBN by microbroth dilution method; format: functional
[12] = system: Escherichia coli; test: Antibacterial activity against acrAB knockout Escherichia coli MG1655 incubated for 24 hrs by microbroth dilution method; format: functional
[13] = system: Escherichia coli; test: Antibacterial activity against tolC knockout Escherichia coli incubated for 24 hrs by microbroth dilution method; format: functional
[14] = Inhibition of Escherichia coli biotin carboxylase in presence of ATP and NADH by UV-Vis spectrophotometric assay

SMILES: CC(C)[C@H](NC(=O)C[C@H](NC(=O)CCCCCCCCCCn1cc(CCCCOCCOCCOCCOCCOCCOCCOCCOCCOCCOCCOCCOCCOCCOCCOCCOc2ccc(Br)c(-c3cc4cnc(N)nc4nc3N)c2Br)nn1)c1ccccc1)C(=O)[C@@H]1C(=O)NC(=O)[C@H]1C
- MIC [1]: > 25 µM
- Activity [2]: Active
- Activity [3]: Active
- Activity [4]: inactive
- MIC [5]: 12.5 µM
- MIC [6]: 1.56 µM
- Ki [7]: 0.33 nM
- PAE [8]: 1.9 h
- PAE [9]: 3.8 h
- PAE [10]: 4.6 h

SMILES: CC(C)[C@H](NC(=O)C[C@H](NC(=O)CCCCCCCCCCN=[N+]=[N-])c1ccccc1)C(=O)[C@@H]1C(=O)NC(=O)[C@H]1C
- MIC [1]: > 25 µM
- MIC [11]: 12.5 µM
- MIC [12]: > 25 µM
- MIC [5]: 1.56 µM
- MIC [6]: 0.2 µM
- IC50 [7]: 74 nM

SMILES: C#CCCCCOCCOCCOCCOCCOCCOCCOCCOCCOCCOCCOCCOCCOCCOCCOCCOc1ccc(Br)c(-c2cc3cnc(N)nc3nc2N)c1Br
- MIC [1]: > 25 µM
- MIC [13]: 25 µM (≈ 28.8 µg/mL)
- MIC [5]: > 25 µM
- MIC [6]: 12.5 µM
- IC50 [7]: 64 nM

SMILES: CC(C)[C@H](NC(=O)C[C@H](NC(=O)CCCCCCCCCCn1cc(CCCCOc2ccc(Br)c(-c3cc4cnc(N)nc4nc3N)c2Br)nn1)c1ccccc1)C(=O)[C@@H]1C(=O)NC(=O)[C@H]1C
- MIC [1]: > 25 µM
- Activity [2]: Active
- Activity [3]: Active
- Activity [4]: inactive
- MIC [5]: 12.5 µM
- MIC [6]: 0.78 µM
- IC50 [7]: 1.81 nM
- PAE [8]: 1.9 h
- PAE [9]: 2.2 h
- PAE [10]: 3.8 h

SMILES: CC(C)[C@H](NC(=O)C[C@H](NC(=O)CCCCCCCCCCn1cc(CCCCOCCOCCOCCOCCOCCOCCOc2cc(Br)c(-c3cc4cnc(N)nc4nc3N)c(Br)c2)nn1)c1ccccc1)C(=O)[C@@H]1C(=O)NC(=O)[C@H]1C
- MIC [13]: 6.25 µM (≈ 8.28 µg/mL)
- MIC [5]: > 25 µM
- MIC [6]: 0.78 µM
- IC50 [7]: 3.53 nM

SMILES: C#CCCCCOCCOCCOCCOc1ccc(Br)c(-c2cc3cnc(N)nc3nc2N)c1Br
- MIC [1]: > 25 µM
- MIC [5]: 3.13 µM
- MIC [6]: 1.56 µM
- IC50 [7]: 19 nM

SMILES: CC(C)[C@H](NC(=O)C[C@H](NC(=O)CCCCCCCCCCn1cc(CCCCOCCOCCOCCOCCOCCOCCOCCOCCOCCOCCOCCOCCOc2ccc(Br)c(-c3cc4cnc(N)nc4nc3N)c2Br)nn1)c1ccccc1)C(=O)[C@@H]1C(=O)NC(=O)[C@H]1C
- MIC [1]: > 25 µM
- Activity [2]: Active
- Activity [3]: Active
- Activity [4]: inactive
- MIC [5]: 6.25 µM
- MIC [6]: 1.56 µM
- Ki [7]: 0.18 nM
- PAE [8]: 2.1 h
- PAE [9]: 2.6 h
- PAE [10]: 3.6 h

SMILES: C#CCCCCOCCOCCOCCOCCOCCOCCOc1ccc(Br)c(-c2cc3cnc(N)nc3nc2N)c1Br
- MIC [1]: > 25 µM
- MIC [5]: 6.25 µM
- IC50 [7]: 32 nM

SMILES: C#CCCCCOCCOCCOCCOCCOCCOCCOCCOCCOCCOCCOCCOCCOc1ccc(Br)c(-c2cc3cnc(N)nc3nc2N)c1Br
- MIC [1]: > 25 µM
- MIC [13]: 25 µM (≈ 25.5 µg/mL)
- MIC [5]: > 25 µM
- IC50 [7]: 82 nM

SMILES: CC(C)[C@H](NC(=O)C[C@H](NC(=O)CCCCCCCCCCn1cc(CCCCOCCOCCOCCOc2ccc(Br)c(-c3cc4cnc(N)nc4nc3N)c2Br)nn1)c1ccccc1)C(=O)[C@@H]1C(=O)NC(=O)[C@H]1C
- MIC [1]: > 25 µM
- MIC [13]: 3.13 µM (≈ 3.73 µg/mL)
- Activity [2]: Active
- Activity [3]: Active
- Activity [4]: inactive
- MIC [5]: 6.25 µM
- MIC [6]: 0.78 µM
- Ki [7]: 0.26 nM
- PAE [8]: 1 h
- PAE [9]: 1.2 h
- PAE [10]: 2.6 h

SMILES: Nc1ncc2cc(-c3c(Br)ccc(OCCO)c3Br)c(N)nc2n1
- IC50 [14]: 550 nM

SMILES: C#CCCCCOCCOCCOCCOCCOCCOCCOc1cc(Br)c(-c2cc3cnc(N)nc3nc2N)c(Br)c1
- MIC [5]: > 25 µM
- MIC [6]: > 25 µM
- IC50 [7]: 849 nM

SMILES: CC(C)[C@H](NC(=O)C[C@H](NC(=O)CCCCCCCCCCn1cc(CCCCOCCOCCOCCOCCOCCOCCOc2ccc(Br)c(-c3cc4cnc(N)nc4nc3N)c2Br)nn1)c1ccccc1)C(=O)[C@@H]1C(=O)NC(=O)[C@H]1C
- MIC [1]: > 25 µM
- MIC [11]: > 25 µM
- MIC [12]: > 25 µM
- MIC [5]: 3.13 µM
- MIC [6]: 0.39 µM
- Ki [7]: 0.25 nM
- PAE [8]: 1.7 h
- PAE [9]: 1.7 h
- PAE [10]: 3.4 h

SMILES: C#CCCCCOCCOCCOCCOCCOCCOCCOCCOCCOCCOc1ccc(Br)c(-c2cc3cnc(N)nc3nc2N)c1Br
- MIC [1]: > 25 µM
- MIC [13]: 25 µM (≈ 22.2 µg/mL)
- MIC [5]: 15 µM
- MIC [6]: 12.5 µM
- IC50 [7]: 98 nM

SMILES: C#CCCCCOCCOCCOCCOCCOCCOCCOCCOCCOCCOCCOCCOCCOCCOCCOCCOCCOCCOCCOc1ccc(Br)c(-c2cc3cnc(N)nc3nc2N)c1Br
- MIC [13]: > 25 µM
- MIC [5]: > 25 µM
- MIC [6]: 12.5 µM
- IC50 [7]: 126 nM

SMILES: Nc1ncc2cc(-c3c(Br)cc(OCCO)cc3Br)c(N)nc2n1
- IC50 [14]: 730 nM

SMILES: COc1cc(Br)c(-c2cc3cnc(N)nc3nc2N)c(Br)c1
- IC50 [14]: 1200 nM

SMILES: CC(C)[C@H](NC(=O)C[C@H](NC(=O)CCCCCCCCCCn1cc(CCCCOCCOCCOCCOCCOCCOCCOCCOCCOCCOc2ccc(Br)c(-c3cc4cnc(N)nc4nc3N)c2Br)nn1)c1ccccc1)C(=O)[C@@H]1C(=O)NC(=O)[C@H]1C
- MIC [1]: > 25 µM
- Activity [2]: Active
- Activity [3]: Active
- Activity [4]: inactive
- MIC [5]: 3.13 µM
- MIC [6]: 0.78 µM
- Ki [7]: 0.31 nM
- PAE [8]: 1.2 h
- PAE [9]: 1.8 h
- PAE [10]: 3.4 h

SMILES: COc1ccc(Br)c(-c2cc3cnc(N)nc3nc2N)c1Br
- IC50 [14]: ≤ 250 nM

SMILES: C#CCCCCOc1ccc(Br)c(-c2cc3cnc(N)nc3nc2N)c1Br
- MIC [1]: > 25 µM
- MIC [13]: 1.56 µM (≈ 0.766 µg/mL)
- MIC [11]: 12.5 µM
- MIC [12]: > 25 µM
- MIC [5]: 0.78 µM
- MIC [6]: 0.78 µM
- IC50 [7]: ≤ 1 nM
